Active and inactive are the calls of the source. No cut-off for these calls is given here.
Key:
[1] = tested on: HeLa; assay: Induction of apoptosis in human HeLa cells assessed as reduction in Mcl-1 expression at 25 uM after 24 hrs by Western blot analysis; assay type: functional, cell-based
How it was run: (§1)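 HeLa cells treated 24 or 48 h at 25 µM, then lysed. 20 µg protein per lane was run on SDS-PAGE and transferred to PVDF. Membranes were probed 2 h at room temperature for cleaved caspase-9, caspase-3, cleaved PARP, Bcl-2, Mcl-1 or Bax, with peroxidase secondary antibody and ECL. β-Actin reprobe served as loading control.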

[2] = tested on: HeLa; assay: Induction of apoptosis in human HeLa cells assessed as mitochondrial membrane depolarization after 24 to 48 hrs using JC-1 staining-based fluorescence assay; assay type: functional, cell-based
How it was run: (§2)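 Mitochondrial membrane potential was read with the JC-1 dye in HeLa cells after 24 or 48 h at graded concentrations. Data are mean ± SEM of three independent experiments.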

[3] = tested on: HeLa; assay: Antiproliferative activity against human HeLa cells assessed as reduction in cell viability after 72 hrs by MTT assay; assay type: functional, cell-based
How it was run: (§3)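 Cells kept in RPMI-1640 (Jurkat, SEM, RS4;11) or DMEM (A549, HeLa, IGROV-1, HT-29) with 10% FBS plus penicillin/streptomycin. 8×10^3 cells per well were left 18 h at 37 °C in 5% CO2. Medium was then replaced with fresh medium holding graded compound concentrations from 10 mM DMSO stocks. Cells were incubated 72 h and viability read by MTT. IC50 is the mean ± SEM from dose–response curves of at least three independent experiments.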

[4] = Antiproliferative activity against human RS4:11 cells assessed as reduction in cell viability after 72 hrs by MTT assay; assay type: functional, cell-based; conditions: RS4-11, 72 h; how it was run: as §3
[5] = tested on: HeLa; assay: Cell cycle arrest in human HeLa cells assessed as accumulation at G2/M phase after 24 hrs by flow cytometry; assay type: functional, cell-based
How it was run: (§4)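 5×10^5 HeLa or Jurkat cells exposed to graded compound concentrations for 24 h. Cells were fixed in ice-cold 70% ethanol, lysed with RNase A/0.1% Triton X-100 buffer and stained with propidium iodide. DNA content was read by flow cytometry. Phase percentages are mean ± SEM of three independent experiments.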

[6] = tested on: HeLa; assay: Induction of apoptosis in human HeLa cells assessed as caspase 9 cleavage at 25 uM after 24 to 48 hrs by Western blot analysis; assay type: functional, cell-based; how it was run: as §1
[7] = tested on: Jurkat; assay: Cell cycle arrest in human Jurkat cells assessed as accumulation at G2/M phase after 24 hrs by flow cytometry; assay type: functional, cell-based; how it was run: as §4
[8] = tested on: HeLa; assay: Induction of apoptosis in human HeLa cells assessed as early apoptotic cells at 25 uM after 24 hrs using Annexin-V/PI staining by flow cytometry (reference value: 5.26 %); assay type: functional
[9] = molecular target: Tubulin (Bos taurus, UniProt Q6B856+Q862L2+Q862F3); assay: Inhibition of bovine brain tubulin assessed as extent of assembly preincubated for 15 mins by turbidimetry
How it was run: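 Bovine brain tubulin at 10 µM (1.0 mg/mL) in 0.8 M monosodium glutamate pH 6.6 with 4% DMSO and varying compound was preincubated 15 min at 30 °C, then chilled. GTP was added to 0.4 mM final and the temperature jumped from 0 to 30 °C. Turbidity was followed at 350 nm, scoring either maximum rate or extent of assembly at 20 min.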

[10] = tested on: A549; assay: Antiproliferative activity against human A549 cells assessed as reduction in cell viability after 72 hrs by MTT assay; assay type: functional, cell-based; conditions: A549, 72 h; how it was run: as §3
[11] = tested on: HeLa; assay: Induction of apoptosis in human HeLa cells after 24 to 48 hrs using Annexin-V/PI staining by flow cytometry; assay type: functional, cell-based
[12] = tested on: HeLa; assay: Induction of apoptosis in human HeLa cells assessed as reduction in Mcl-1 expression at 25 uM after 48 hrs by Western blot analysis; assay type: functional, cell-based; how it was run: as §1
[13] = tested on: LoVo; assay: Antiproliferative activity against human LoVo cells assessed as reduction in cell viability after 72 hrs by MTT assay; assay type: functional, cell-based
[14] = tested on: HeLa; assay: Effect on cell morphology in human HeLa cells at 25 uM after 24 hrs using phalloidin staining by confocal microscopy; assay type: functional, cell-based
How it was run: (§5)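 After 24 h at 25 µM, HeLa cells were stained with anti-PCM1 and Alexa-conjugated secondary antibody, with phalloidin-tetramethylrhodamine B for actin and DAPI for nuclei. Cells were imaged by confocal microscopy at 60×.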

[15] = tested on: HeLa; assay: Effect on cell morphology in human HeLa cells assessed as disorganization of actin filament at 25 uM after 24 hrs by confocal microscopy relative to control; assay type: functional, cell-based; how it was run: as §5
[16] = tested on: PBL; assay: Cytotoxicity against resting human PBLs assessed as reduction in cell growth; assay type: cell-based
How it was run: (§6)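 Peripheral blood lymphocytes from healthy donors, tested either resting (no PHA) or PHA-stimulated. Value is the concentration reducing cell growth by 50%, mean ± SEM of three separate experiments.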

[17] = tested on: IGROV-1; assay: Antiproliferative activity against human IGROV1 cells assessed as reduction in cell viability after 72 hrs by MTT assay; assay type: functional, cell-based; conditions: IGROV-1, 72 h; how it was run: as §3
[18] = tested on: HeLa; assay: Cell cycle arrest in human HeLa cells assessed as accumulation at G2/M phase at 10 to 25 uM after 24 hrs by flow cytometry; assay type: functional, cell-based; how it was run: as §4
[19] = tested on: HeLa; assay: Induction of apoptosis in human HeLa cells assessed as caspase 3 cleavage at 25 uM after 24 to 48 hrs by Western blot analysis; assay type: functional, cell-based; how it was run: as §1
[20] = tested on: HeLa; assay: Induction of apoptosis in human HeLa cells assessed as late necrotic cells at 25 uM after 24 hrs using Annexin-V/PI staining by flow cytometry (reference value: 3.70 %); assay type: functional
[21] = tested on: HT-29; assay: Antiproliferative activity against human HT-29 cells assessed as reduction in cell viability after 72 hrs by MTT assay; assay type: functional, cell-based; conditions: HT-29, 72 h; how it was run: as §3
[22] = tested on: CCRF-CEM; assay: Antiproliferative activity against human CEM cells assessed as reduction in cell viability after 72 hrs by MTT assay; assay type: functional, cell-based
[23] = tested on: PBL; assay: Cytotoxicity against PHA-stimulated human PBLs assessed as reduction in cell growth; assay type: cell-based; how it was run: as §6
[24] = tested on: HeLa; assay: Induction of apoptosis in human HeLa cells assessed as ROS production at 6.2 to 50 uM after 24 to 48 hrs using H2-DCFDA -based flow cytometry relative to control; assay type: functional, cell-based
How it was run: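 HeLa cells incubated 24 or 48 h at the indicated concentrations, stained with H2-DCFDA and analysed by flow cytometry. Data are mean ± SEM of three independent experiments.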

[25] = tested on: HeLa; assay: Induction of apoptosis in human HeLa cells assessed as late apoptotic cells at 25 uM after 24 hrs using Annexin-V/PI staining by flow cytometry (reference value: 4.31 %); assay type: functional
[26] = molecular target: Tubulin (Bos taurus) (UniProt Q6B856+Q862L2+Q862F3); assay: Displacement of [3H]colchicine from bovine brain tubulin at 500 uM after 10 mins by liquid scintillation counting
[27] = tested on: HeLa; assay: Induction of apoptosis in human HeLa cells at 6.2 to 50 uM using Annexin-V/PI staining by flow cytometry; assay type: functional, cell-based; conditions: TDE = time-dependent effect
[28] = tested on: HeLa; assay: Induction of apoptosis in human HeLa cells assessed as mitochondrial membrane depolarization at 6.2 to 50 uM using JC-1 staining-based fluorescence assay; assay type: functional, cell-based; conditions: TDE = time-dependent effect; how it was run: as §2
[29] = tested on: HeLa; assay: Cell cycle arrest in human HeLa cells assessed as accumulation at G2/M phase at 25 uM after 24 hrs by flow cytometry; assay type: functional; how it was run: as §4
[30] = tested on: HeLa; assay: Induction of apoptosis in human HeLa cells assessed as reduction in Bcl-2 expression at 25 uM after 48 hrs by Western blot analysis; assay type: functional, cell-based; how it was run: as §1

Row | IC50 [3] [µM] | IC50 [9] [µM] | IC50 [10] [µM] | IC50 [13] [µM] | Structure (SMILES) | Activity [1] | Activity [2] | IC50 [4] [µM] | Activity [5] | Activity [6] | Activity [7] | Activity [8] [%] | Activity [11] | Activity [12] | Activity [14] | Activity [15] | IC50 [16] [µM] | IC50 [17] [µM] | Activity [18] | Activity [19] | Activity [20] [%] | further results
1 | 2.6 | > 400 | 73.9 | 42.8 | COc1ccc2c(c1OC)C(=O)O[C@@H]2[C@H]1c2c(c(Br)c3c(c2OC)OCO3)CCN1C | Active | Dose-dependent effect | 1.4 | Dose-dependent effect | Active | Dose-dependent effect | 57.3 | Dose-dependent effect | Active | Active | Active | > 200 | 78.2 | Active | Active | 53.7 | IC50 [21]: 18.7 µM; IC50 [22]: 2.8 µM; IC50 [23]: 92.2 µM; Activity [24]: Active; Activity [25]: 44.7%; inhibition [26]: 34%; Activity [27]: tde; Activity [28]: tde; Activity [29]: >80%; Activity [30]: Active
2 | 12.8 | 120 | 22.2 | 41.8 | COc1ccc2c(c1OC)C(=O)O[C@@H]2[C@H]1c2c(c(-c3ccc(C)cc3)c3c(c2OC)OCO3)CCN1C | inactive | Dose-dependent effect | 16.4 | Dose-dependent effect | Active | Dose-dependent effect | 14.3 | Dose-dependent effect | Active | Active | Active | > 200 | 66.3 | Active | Active | 11.1 | IC50 [21]: 24.9 µM; IC50 [22]: 11.8 µM; IC50 [23]: > 200 µM; Activity [24]: Active; Activity [25]: 22.9%; inhibition [26]: 64%; Activity [27]: tde; Activity [28]: tde; Activity [29]: >80%; Activity [30]: Active
3 | 5.2 | > 400 | > 100 | 66.3 | COc1ccc2c(c1OC)C(=O)O[C@@H]2[C@H]1c2c(c(C)c3c(c2OC)OCO3)CCN1C | Active | Dose-dependent effect | 15.8 | Dose-dependent effect | Active | Dose-dependent effect | 12.5 | Dose-dependent effect | Active | Active | Active | > 200 | 62.4 | Active | Active | 17.1 | IC50 [21]: 34 µM; IC50 [22]: 8.8 µM; IC50 [23]: > 200 µM; Activity [24]: Active; Activity [25]: 13.9%; inhibition [26]: 39%; Activity [27]: tde; Activity [28]: tde; Activity [29]: >80%; Activity [30]: Active

Reference: ChEMBL document CHEMBL3351414, “Novel 9'-substituted-noscapines: synthesis with Suzuki cross-coupling, structure elucidation and biological evaluation” (Eur J Med Chem, 2014)
